Measurements: ChEMBL document CHEMBL1145479, “Tigecycline Efflux as a Mechanism for Nonsusceptibility in Acinetobacter baumannii” (2007)
Converted amounts (≈) assume the structure as drawn.

Columns and labels:
Acinetobacter baumannii [1] = experiment: Antimicrobial activity against Acinetobacter baumannii A24 in presence of efflux pump inhibitor phenyl-arginine-beta-naphthylamide by broth microdilution method; type: functional
Acinetobacter baumannii [2] = experiment: Antimicrobial activity against Acinetobacter baumannii A24D after 4 days in presence of efflux pump inhibitor phenyl-arginine-beta-naphthylamide by broth microdilution method; type: functional; conditions: 96 h
Acinetobacter baumannii [3] = experiment: Antimicrobial activity against Acinetobacter baumannii A24D after 4 days by broth microdilution method; type: functional; conditions: 96 h
Acinetobacter baumannii [4] = experiment: Antimicrobial activity against Acinetobacter baumannii B46 by broth microdilution method; type: functional
Acinetobacter baumannii [5] = experiment: Antimicrobial activity against Acinetobacter baumannii A24A after 4 days by broth microdilution method; type: functional; conditions: 96 h
Acinetobacter baumannii [6] = experiment: Antimicrobial activity against Acinetobacter baumannii D54 by broth microdilution method; type: functional
Acinetobacter baumannii [7] = experiment: Antimicrobial activity against Acinetobacter baumannii C75 in presence of efflux pump inhibitor phenyl-arginine-beta-naphthylamide by broth microdilution method; type: functional
Acinetobacter baumannii [8] = experiment: Antimicrobial activity against Acinetobacter baumannii C75 by broth microdilution method; type: functional
Acinetobacter baumannii [9] = experiment: Antimicrobial activity against Acinetobacter baumannii A24B after 4 days by broth microdilution method; type: functional; conditions: 96 h
Acinetobacter baumannii [10] = experiment: Antimicrobial activity against Acinetobacter baumannii A24C after 4 days by broth microdilution method; type: functional; conditions: 96 h
Acinetobacter baumannii [11] = experiment: Antimicrobial activity against Acinetobacter baumannii B46 in presence of efflux pump inhibitor phenyl-arginine-beta-naphthylamide by broth microdilution method; type: functional
Acinetobacter baumannii [12] = experiment: Antimicrobial activity against Acinetobacter baumannii A24 by broth microdilution method; type: functional
Acinetobacter baumannii [13] = experiment: Antimicrobial activity against Acinetobacter baumannii B46 by agar dilution method; type: functional
Outline: (§1)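 Tigecycline MIC first estimated by Etest, then confirmed by agar dilution on Mueller-Hinton II agar. Strains were grown in LB broth.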

Acinetobacter baumannii [14] = experiment: Inhibition of AdeABC efflux pump protein in Acinetobacter baumannii A24D assessed as ethidium bromide accumulation at 100 uM; design: scale not given: the % may be the effect or the level left
Outline: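 Overnight cells were pelleted and resuspended to A600 0.2 in sodium phosphate buffer, pH 7.0. Ethidium bromide was added at 2 μg/ml final and incubated 420 s. CCCP was then added at 100 μM final for a further 180 s. Fluorescence was read at ex 530 / em 600 nm, with cell-only background subtracted. The value is the percent increase in accumulation after CCCP.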

Acinetobacter baumannii [15] = experiment: Antimicrobial activity against Acinetobacter baumannii A24A after 4 days by agar dilution method; type: functional; conditions: 96 h
Outline: (§2)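 Fresh cultures were passaged overnight on tigecycline-containing Mueller-Hinton II agar, boiled before inoculation to prevent tigecycline oxidative degradation. […] Inoculum was 0.5 McFarland. Tigecycline MICs were recorded daily by agar dilution.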

Acinetobacter baumannii [16] = experiment: Antimicrobial activity against Acinetobacter baumannii D54 by agar dilution method; type: functional
Outline: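 Tigecycline MIC screened by Etest and confirmed by agar dilution on Mueller-Hinton II agar; strains cultivated in LB broth.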

Acinetobacter baumannii [17] = experiment: Antimicrobial activity against Acinetobacter baumannii A24D after 4 days by agar dilution method; type: functional; conditions: 96 h; outline: as §2
Acinetobacter baumannii [18] = experiment: Inhibition of AdeABC efflux pump protein in Acinetobacter baumannii D54 assessed as ethidium bromide accumulation at 100 uM; design: scale not given: the % may be the effect or the level left
Outline: (§3)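 Overnight cells pelleted and resuspended to A600 0.2 in sodium phosphate buffer pH 7.0, with ethidium bromide at 2 μg/ml final. Incubated 420 s, then CCCP (protonophore) added at 100 μM final for a further 180 s. Fluorescence read at ex 530/em 600 nm, cell-only background subtracted, and expressed as percent increase in accumulation after CCCP.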

Acinetobacter baumannii [19] = experiment: Antimicrobial activity against Acinetobacter baumannii C75 in presence of efflux pump inhibitor phenyl-arginine-beta-naphthylamide by agar dilution method; type: functional
Acinetobacter baumannii [20] = experiment: Antimicrobial activity against Acinetobacter baumannii A24 in presence of efflux pump inhibitor phenyl-arginine-beta-naphthylamide by agar dilution method; type: functional
Acinetobacter baumannii [21] = experiment: Inhibition of AdeABC efflux pump protein in Acinetobacter baumannii A24 assessed as ethidium bromide accumulation at 100 uM; design: scale not given: the % may be the effect or the level left; outline: as §3
Acinetobacter baumannii [22] = experiment: Inhibition of AdeABC efflux pump protein in Acinetobacter baumannii B46 assessed as ethidium bromide accumulation at 100 uM; design: scale not given: the % may be the effect or the level left; outline: as §3
Acinetobacter baumannii [23] = experiment: Antimicrobial activity against Acinetobacter baumannii B46 in presence of efflux pump inhibitor phenyl-arginine-beta-naphthylamide by agar dilution method; type: functional
Acinetobacter baumannii [24] = experiment: Inhibition of AdeABC multidrug efflux pump in Acinetobacter baumannii C75 assessed as ethidium bromide accumulation at 100 uM; design: scale not given: the % may be the effect or the level left; outline: as §3
Acinetobacter baumannii [25] = experiment: Antimicrobial activity against Acinetobacter baumannii A24C after 4 days by agar dilution method; type: functional; conditions: 96 h; outline: as §2
Acinetobacter baumannii [26] = experiment: Antimicrobial activity against Acinetobacter baumannii A24 by agar dilution method; type: functional; outline: as §1
Acinetobacter baumannii [27] = experiment: Antimicrobial activity against Acinetobacter baumannii C75 by agar dilution method; type: functional; outline: as §1
Acinetobacter baumannii [28] = experiment: Antimicrobial activity against Acinetobacter baumannii A24D after 4 days in presence of efflux pump inhibitor phenyl-arginine-beta-naphthylamide by agar dilution method; type: functional; conditions: 96 h
Outline: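 Tigecycline MIC determined by agar dilution on Mueller-Hinton agar containing PABN, for bacteria from the final day of growth. PABN was dissolved in water as a 25 mg/ml stock and added to agar cooled to 50°C.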

Acinetobacter baumannii [29] = experiment: Antimicrobial activity against Acinetobacter baumannii A24B after 4 days by agar dilution method; type: functional; conditions: 96 h; outline: as §2

| Structure (SMILES) | MIC (Acinetobacter baumannii [1]) [µg/mL] | MIC (Acinetobacter baumannii [2]) [µg/mL] | MIC (Acinetobacter baumannii [3]) [µg/mL] | MIC (Acinetobacter baumannii [4]) [µg/mL] | MIC (Acinetobacter baumannii [5]) [µg/mL] | MIC (Acinetobacter baumannii [6]) [µg/mL] | MIC (Acinetobacter baumannii [7]) [µg/mL] | MIC (Acinetobacter baumannii [8]) [µg/mL] | MIC (Acinetobacter baumannii [9]) [µg/mL] | MIC (Acinetobacter baumannii [10]) [µg/mL] | MIC (Acinetobacter baumannii [11]) [µg/mL] | MIC (Acinetobacter baumannii [12]) [µg/mL] | also measured |
| --- | --- | --- | --- | --- | --- | --- | --- | --- | --- | --- | --- | --- | --- |
| CO/N=C(\C(=O)N[C@@H]1C(=O)N2C(C(=O)[O-])=C(C[N+]3(C)CCCC3)CS[C@H]12)c1csc(N)n1 [CEFEPIME] | 3 | 1 | 16 (≈ 33.3 µM) | > 256 | 12 (≈ 25 µM) | 1.5 (≈ 3.12 µM) | 16 | > 256 | 12 (≈ 25 µM) | 16 (≈ 33.3 µM) | 128 |  |  |
| CC(C)(O/N=C(\C(=O)N[C@@H]1C(=O)N2C(C(=O)[O-])=C(C[n+]3ccccc3)CS[C@H]12)c1csc(N)n1)C(=O)O [CEFTAZIDIME] | 96 | 32 | > 256 | 96 (≈ 176 µM) | > 256 | 4 (≈ 7.32 µM) | 8 | 192 (≈ 351 µM) | > 256 | > 256 | 8 | > 256 |  |
| O=C(N[C@H](CO)[C@H](O)c1ccc([N+](=O)[O-])cc1)C(Cl)Cl [CHLORAMPHENICOL] | 12 | 4 | 16 (≈ 49.5 µM) | 32 (≈ 99 µM) | 96 (≈ 297 µM) | 0.25 (≈ 0.774 µM) | 8 | 32 (≈ 99 µM) | 96 (≈ 297 µM) | 96 (≈ 297 µM) | 8 | 16 (≈ 49.5 µM) |  |
| O=C(O)c1cn(C2CC2)c2cc(N3CCNCC3)c(F)cc2c1=O [CIPROFLOXACIN] | 128 | 128 | 512 (≈ 1550 µM) | 128 (≈ 386 µM) | 256 (≈ 773 µM) | 0.25 (≈ 0.754 µM) | 256 | 512 (≈ 1550 µM) | 256 (≈ 773 µM) | 256 (≈ 773 µM) | 128 | 256 (≈ 773 µM) |  |
| C[C@@H](O)[C@H]1C(=O)N2C(C(=O)O)=C(SCCNC=N)C[C@H]12 [IMIPENEM ANHYDROUS] | 0.032 | 0.064 | 0.5 (≈ 1.67 µM) | 1.5 (≈ 5.01 µM) | 0.125 (≈ 0.418 µM) | 0.125 (≈ 0.418 µM) | 0.125 | 1.5 (≈ 5.01 µM) | 0.125 (≈ 0.418 µM) | 0.19 (≈ 0.635 µM) | 0.25 | 0.38 (≈ 1.27 µM) |  |
| C[C@@H](O)[C@H]1C(=O)N2C(C(=O)O)=C(S[C@@H]3CN[C@H](C(=O)N(C)C)C3)[C@H](C)[C@H]12 [MEROPENEM] | 0.094 | 0.094 | 2 (≈ 5.22 µM) | 4 (≈ 10.4 µM) | 0.75 (≈ 1.96 µM) | 0.25 (≈ 0.652 µM) | 0.125 | 4 (≈ 10.4 µM) | 0.75 (≈ 1.96 µM) | 0.75 (≈ 1.96 µM) | 0.25 | 1 (≈ 2.61 µM) |  |
| CN(C)c1ccc(O)c2c1C[C@H]1C[C@H]3[C@H](N(C)C)C(O)=C(C(N)=O)C(=O)[C@@]3(O)C(O)=C1C2=O [MINOCYCLINE] | 2 | 8 | 32 (≈ 69.9 µM) | 0.25 (≈ 0.546 µM) | 12 (≈ 26.2 µM) | 0.125 (≈ 0.273 µM) | 1 | 2 (≈ 4.37 µM) | 16 (≈ 35 µM) | 16 (≈ 35 µM) | 0.25 | 32 (≈ 69.9 µM) |  |
| CCN1CCN(C(=O)N[C@@H](C(=O)N[C@@H]2C(=O)N3[C@@H]2SC(C)(C)[C@@H]3C(=O)O)c2ccccc2)C(=O)C1=O [PIPERACILLIN] | 3 | 1 | 24 (≈ 46.4 µM) | 256 (≈ 495 µM) | 12 (≈ 23.2 µM) | 16 (≈ 30.9 µM) | 8 | 48 (≈ 92.7 µM) | 12 (≈ 23.2 µM) | 16 (≈ 30.9 µM) |  | 16 (≈ 30.9 µM) |  |
| CN(C)c1cc(NC(=O)CNC(C)(C)C)c(O)c2c1C[C@H]1C[C@H]3[C@H](N(C)C)C(O)=C(C(N)=O)C(=O)[C@@]3(O)C(O)=C1C2=O [TIGECYCLINE] |  |  |  |  |  |  |  |  |  |  |  |  | MIC (Acinetobacter baumannii [13]): 4 µg/mL (≈ 6.83 µM); Activity (Acinetobacter baumannii [14]): 114%; MIC (Acinetobacter baumannii [15]): 2 µg/mL (≈ 3.41 µM); MIC (Acinetobacter baumannii [16]): 0.125 µg/mL (≈ 0.213 µM); MIC (Acinetobacter baumannii [17]): 24 µg/mL (≈ 41 µM); Activity (Acinetobacter baumannii [18]): 31%; MIC (Acinetobacter baumannii [19]): 4 µg/mL; MIC (Acinetobacter baumannii [20]): 2 µg/mL; Activity (Acinetobacter baumannii [21]): 52%; Activity (Acinetobacter baumannii [22]): 115%; MIC (Acinetobacter baumannii [23]): 1 µg/mL; Activity (Acinetobacter baumannii [24]): 206%; MIC (Acinetobacter baumannii [25]): 6 µg/mL (≈ 10.2 µM); MIC (Acinetobacter baumannii [26]): 2 µg/mL (≈ 3.41 µM); MIC (Acinetobacter baumannii [27]): 16 µg/mL (≈ 27.3 µM); MIC (Acinetobacter baumannii [28]): 2 µg/mL; MIC (Acinetobacter baumannii [29]): 2 µg/mL (≈ 3.41 µM) |
| NC[C@H]1O[C@H](O[C@H]2[C@H](O)[C@@H](O[C@H]3O[C@H](CO)[C@@H](O)[C@H](N)[C@H]3O)[C@H](N)C[C@@H]2N)[C@H](N)C[C@@H]1O [TOBRAMYCIN] | 3 | 8 | 16 (≈ 34.2 µM) | 24 (≈ 51.3 µM) | 3 (≈ 6.42 µM) | 0.75 (≈ 1.6 µM) | 6 | 16 (≈ 34.2 µM) | 4 (≈ 8.56 µM) | 6 (≈ 12.8 µM) | 16 | 4 (≈ 8.56 µM) |  |
